Results reported in PMC9810488 (Translational and Clinical Pharmacology, 2022).
Read-outs that look alike come from different tables or passages of the source.

What was measured:
[1] = format: in vivo, human; conditions: sitagliptin 100 mg single oral dose, plasma
Summary of the method: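 Healthy Korean adults (≥19 years, BMI 18.0–30.0 kg/m2) took a single 100 mg oral tablet with 150 mL water in randomized periods, washout ≥7 days. Heparinized blood was drawn predose and 15 min–48 h postdose, centrifuged 3,000 rpm, 10 min, 4°C, and plasma stored at −70°C. Assay was LC-MS/MS, positive-ion ESI. Noncompartmental: Cmax observed, AUCinf by linear-up log-down trapezoidal rule. ABCB1 genotyped by TaqMan allelic discrimination.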

[2] = cited from earlier work
[3] = cited from earlier work; remark: listed apart in the source

SMILES | Sitagliptin AUCinf ([1]; ABCB1 C1236T CC+CT (n=72)) | Sitagliptin Cmax ([1]; ABCB1 C1236T CT+TT (n=81)) [ng/mL] | Sitagliptin AUCinf ([1]; ABCB1 C3435T CC (n=49)) | Sitagliptin AUCinf ([1]; ABCB1 C3435T CC+CT (n=91)) | Sitagliptin Cmax ([1]; ABCB1 C3435T CT (n=42)) [ng/mL] | Sitagliptin Cmax ([1]; ABCB1 C3435T CT+TT (n=51)) [ng/mL] | Sitagliptin AUCinf ([1]; ABCB1 C3435T TT (n=9)) | Sitagliptin AUCinf ([1]; ABCB1 G2677T/A AA (n=2)) | Sitagliptin AUCinf ([1]; ABCB1 G2677T/A AT+GA (n=37)) | Sitagliptin Cmax ([1]; ABCB1 G2677T/A AT+GA (n=37)) [ng/mL] | Sitagliptin AUCinf ([1]; ABCB1 G2677T/A AT+GT (n=44)) | Sitagliptin Cmax ([1]; ABCB1 G2677T/A AT+GT (n=44)) [ng/mL] | Sitagliptin AUCinf ([1]; ABCB1 G2677T/A GA (n=20)) | Sitagliptin AUCinf ([1]; ABCB1 G2677T/A GA+GT (n=47)) | Sitagliptin AUCinf ([1]; ABCB1 G2677T/A TT (n=9)) | drug eliminated as unchanged compound in the urine [2] | digoxin concentrations higher in 3435TT homozygous subjects than in CC and CT subjects ([3]; 34 Caucasian subjects) [%] | lower AUC for digoxin in 3435 TT genotype than in CC and CT genotypes ([3]; Japanese study, 114 subjects) [%] | relationship between C3435T SNP and digoxin concentrations ([3]; single digoxin dose)
N[C@@H](CC(=O)N1CCn2c(nnc2C(F)(F)F)C1)Cc1cc(F)c(F)cc1F [Sitagliptin] | 3,504.78 ± 655.77 ng*h/mL | 456.01 ± 123.74 | 3,530.20 ± 669.78 ng*h/mL | 3,484.02 ± 630.25 ng*h/mL | 454.26 ± 136.79 | 457.53 ± 130.73 | 3,528.50 ± 564.05 ng*h/mL | 3,481.41 ng*h/mL | 3,501.79 ± 714.08 ng*h/mL | 457.90 ± 98.21 | 3,475.54 ± 576.82 ng*h/mL | 457.31 ± 142.79 | 3,679.91 ± 852.18 ng*h/mL | 3,628.80 ± 723.63 ng*h/mL | 3,477.17 ± 596.14 ng*h/mL | over 80% |  |  | 
C[C@H]1O[C@@H](O[C@H]2[C@@H](O)C[C@H](O[C@H]3[C@@H](O)C[C@H](O[C@H]4CC[C@@]5(C)[C@H](CC[C@@H]6[C@@H]5C[C@@H](O)[C@]5(C)[C@@H](C7=CC(=O)OC7)CC[C@]65O)C4)O[C@@H]3C)O[C@@H]2C)C[C@H](O)[C@@H]1O [digoxin] |  |  |  |  |  |  |  |  |  |  |  |  |  |  |  |  | 20 | 20 | no relationship
